Laboratory results: ChEMBL document CHEMBL1255259, “Phosphorothioate-modified oligodeoxynucleotides inhibit human cytomegalovirus replication by blocking virus entry” (Antimicrob Agents Chemother, 2008)
pIC50: −log10 of the molar value. Calls of active or inactive are those of the source. No cut-off for these calls is given here.

How the values were obtained:
Human betaherpesvirus 5 [1] = assay: Antimicrobial activity against Human cytomegalovirus isolate 1814 infected in compound pretreated HELF assessed as inhibition of viral replication; type: functional, organism-based; details: Human betaherpesvirus 5, isolate 1814, HELF
In short: (§1)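 HELF pretreated 1 h with ODN, infected with clinical HCMV isolate (VR1814 or AL1, HUVEC-propagated) at MOI 1; ODN kept after 2 h adsorption. At 6 days p.i., yield titrated on HELF; IC50 from concentration–plaque reduction plot.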

[2] = Cytotoxicity against HELF assessed as cell viability after 6 days by MTT assay; type: cell-based; details: human, HELF cells
In short: (§2)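 HELF exposed to rising ODN concentrations (up to 10 μM) for 6 days; viable cells measured by MTT. CC50 taken as concentration that cuts viability to 50%.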

Human betaherpesvirus 5 [3] = assay: Antimicrobial activity against Human cytomegalovirus AD169 infected in HELF assessed as inhibition of viral replication at 1 uM measured after 6 days post-infection; type: functional, organism-based
Human betaherpesvirus 5 [4] = assay: Antimicrobial activity against Human cytomegalovirus AD169 infected in compound pretreated HELF assessed as expression of early protein by immunoblotting; type: functional, organism-based
In short: (§3)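 HELF pretreated with ODN (1 μM) 1 h before and during infection with HCMV AD169 (MOI 1). Whole-cell extracts taken at set times p.i., run on 8% SDS-PAGE (50 μg protein/lane), immunoblotted with MAbs to IE1/IE2, UL44 (early) or UL99 (late); actin as loading control.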

Human betaherpesvirus 5 [5] = assay: Antimicrobial activity against Human herpesvirus 5 strain AD169 infected in HELF assessed as pp65 nuclear localization at 0.1 uM after 2 hrs […]; type: functional, organism-based
Human betaherpesvirus 5 [6] = assay: Antimicrobial activity against Human cytomegalovirus isolate 1814 infected in compound pretreated HUVEC assessed as inhibition of viral replication; type: functional, organism-based; details: Human betaherpesvirus 5, isolate 1814, HUVEC
In short: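 HUVEC (passages 2–6, EGM-2 with 2% FBS) pretreated 1 h with ODN and infected with HCMV VR1814 at MOI 1; ODN maintained after 2 h adsorption. Yield at 6 days p.i. titrated on HELF; IC50 from concentration-dependent plaque reduction.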

Human betaherpesvirus 5 [7] = assay: Antimicrobial activity against 0.1 uM compound pretreated Human cytomegalovirus AD169 infected in HELF assessed as reduction in viral titer 37 degC; type: functional, organism-based
In short: (§4)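 HCMV AD169 (10^4 PFU) incubated with ODN at 0.1 μM at 4 or 37°C for various times; samples then diluted to bring ODN below an antivirally active level; residual infectivity titrated by plaque assay on HELF. Means ± SD of three independent experiments.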

unidentified adenovirus = assay: Antimicrobial activity against unidentified adenovirus infected in compound pretreated HELF assessed as inhibition of viral replication; type: functional, organism-based
In short: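 HELF pretreated 1 h with ODN (0.1 or 1 μM), infected with an adenovirus clinical isolate (MOI 1); ODN kept after 2 h adsorption. Harvest at 4 days p.i., sonication, plaque titration on HELF. Means ± SD, three experiments.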

Human betaherpesvirus 5 [8] = assay: Antimicrobial activity against Human cytomegalovirus AD169 infected in compound pretreated HELF assessed as expression of immediate early 1 protein by immunoblotting; type: functional, organism-based; in short: as §3
Human betaherpesvirus 5 [9] = assay: Antimicrobial activity against Human cytomegalovirus TB40 expressing EGPF tagged UL32 infected in HELF assessed as inhibition of inhibition of viral adsorption at 0.1 uM after 2 hrs by fluorescence microscopy; type: functional, organism-based
In short: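 Prechilled HELF on coverslips exposed to ODN (0.1 μM) or heparin (30 μg/ml) 1 h at 4°C, then infected with HCMV TB40 UL32-EGFP (MOI 20) 2 h at 4°C to permit attachment only. Washed in ice-cold PBS, fixed in 4% formaldehyde, propidium iodide counterstain; green virions imaged by confocal fluorescence microscopy. Done twice.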

[10] = Antimicrobial activity against Murine cytomegalovirus (strain Smith) infected in compound pretreated mouse NIH 3T3 cells assessed as inhibition of viral replication; type: functional, cell-based; details: Murid betaherpesvirus 1, NIH3T3
In short: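 NIH 3T3 pretreated 1 h with ODN, infected with MCMV Smith (MOI 1); ODN kept after 2 h adsorption at 37°C. Harvest at 6 days p.i., sonication, plaque assay on NIH 3T3; IC50 from plaque reduction. Means ± SD, three experiments.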

Human betaherpesvirus 5 [11] = assay: Antimicrobial activity against Human cytomegalovirus AD169 infected in 1 uM compound pretreated HELF assessed as inhibition of viral replication measured after 6 days post-infection; type: functional, organism-based
In short: (§5)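 HELF pretreated with ODN 1 h before infection with HCMV AD169 (MOI 1); ODN kept in medium after 2 h adsorption at 37°C. At 6 days p.i., cells plus supernatants sonicated and titrated by plaque assay on HELF; plaques counted microscopically, expressed as PFU/ml (log10) or % of control. IC50/IC90 by linear regression; duplicate wells, three independent experiments, means ± SD.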

Human betaherpesvirus 5 [12] = assay: Antimicrobial activity against Human cytomegalovirus AD169 infected in HELF assessed as inhibition of viral replication at 0.1 uM measured after 6 days post-infection; type: functional, organism-based
Human betaherpesvirus 5 [13] = assay: Antimicrobial activity against Human cytomegalovirus AD169 infected in compound pretreated HELF assessed as expression of late protein by immunoblotting; type: functional, organism-based; in short: as §3
Human betaherpesvirus 5 [14] = assay: Antimicrobial activity against Human cytomegalovirus AD169 infected in compound pretreated HELF assessed as expression of immediate early 2 protein by immunoblotting; type: functional, organism-based; in short: as §3
Human betaherpesvirus 5 [15] = assay: Antimicrobial activity against Human cytomegalovirus AD169 infected in compound pretreated HELF measured as immediate early 1 mRNA level by RT-PCR; type: functional, organism-based
Human betaherpesvirus 5 [16] = assay: Antimicrobial activity against 0.1 uM compound pretreated Human cytomegalovirus AD169 infected in HELF assessed as reduction in viral titer at 4 degC; type: functional, organism-based; in short: as §4
Human betaherpesvirus 5 [17] = assay: Antimicrobial activity against Human cytomegalovirus AD169 infected in 0.1 uM compound pretreated HELF assessed as viral DNA accumulation measured after 48 hrs post-infection by RT-PCR; type: functional, organism-based
In short: (§6)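 HELF treated with ODN (0.1 μM), then infected with HCMV AD169 (MOI 5). Total genomic DNA collected at 4 and 48 h p.i.; 15 ng analysed by TaqMan real-time PCR for IE1 (50 cycles, 95°C 15 s / 62°C 1 min). Copies normalized to 18S rRNA gene against plasmid standard curve. Means ± SD, three experiments.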

Human betaherpesvirus 5 [18] = assay: Antimicrobial activity against Human cytomegalovirus AD169 infected in compound pretreated HELF measured as immediate early 2 mRNA level by RT-PCR; type: functional, organism-based
Human betaherpesvirus 5 [19] = assay: Antimicrobial activity against Human cytomegalovirus AD169 infected in 0.1 uM compound pretreated HELF assessed as viral DNA accumulation measured after 4 hrs post-infection by RT-PCR; type: functional, organism-based; in short: as §6
Human alphaherpesvirus 1 [20] = assay: Antimicrobial activity against Human herpesvirus 1 infected in compound pretreated HELF assessed as inhibition of viral replication at 1 uM; type: functional, organism-based
In short: (§7)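 HELF pretreated with ODN (0.1 or 1 μM) 1 h before infection with a clinical HSV-1 isolate at MOI 0.1; ODN kept in medium after 2 h adsorption. Harvest at 48 h p.i., sonication, plaque titration on Vero cells. Means ± SD of three independent experiments.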

Human betaherpesvirus 5 [21] = assay: Antimicrobial activity against Human cytomegalovirus isolate AL1 infected in compound pretreated HELF assessed as inhibition of viral replication; type: functional, organism-based; details: Human betaherpesvirus 5, isolate AL1, HELF; in short: as §1
Human alphaherpesvirus 1 [22] = assay: Antimicrobial activity against Human herpesvirus 1 infected in compound pretreated HELF assessed as inhibition of viral replication at 0.1 uM; type: functional, organism-based; in short: as §7
Human betaherpesvirus 5 [23] = assay: Antimicrobial activity against Human cytomegalovirus AD169 infected in compound pretreated HELF assessed as inhibition of viral replication measured after 6 days post-infection; type: functional, organism-based; details: Human betaherpesvirus 5, AD169, HELF; in short: as §5
[24] = Cytotoxicity against HELF assessed as cell viability by MTT assay after 6 days at <=10 uM; type: cell-based; details: human, 144 h; in short: as §2
Human betaherpesvirus 5 [25] = assay: Antimicrobial activity against Human cytomegalovirus AD169 infected in 0.1 uM compound pretreated HELF assessed as inhibition of viral replication measured after 6 days post-infection; type: functional, organism-based; in short: as §5
[26] = test system: Vesicular stomatitis Indiana virus; assay: Antimicrobial activity against Vesicular stomatitis Indiana virus infected in compound pretreated HELF assessed as inhibition of viral replication; type: functional, organism-based
In short: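 HELFs exposed to ODN (0.1 or 1 μM) for 1 h, then infected with VSV serotype Indiana at MOI 1 (2 h adsorption, 37°C). ODN kept in the medium until 48 h p.i. Cells and supernatants were pooled, sonicated and titrated by plaque assay on HELFs. Data are means ± standard deviations of three independent experiments, duplicate wells.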

For Cc1cn([C@H]2C[C@H](OP(O)(O)=S)[C@@H](COP(O)(=S)O[C@H]3C[C@H](n4cc(C)c(=O)[nH]c4=O)O[C@@H]3COP(O)(=S)O[C@H]3[C@@H](O)[C@H](n4cnc5c(=O)[nH]c(N)nc54)O[C@@H]3COP(O)(=S)O[C@H]3[C@@H](O)[C@H](n4ccc(N)nc4=O)O[C@@H]3COP(O)(=S)O[C@H]3C[C@H](n4cc(C)c(=O)[nH]c4=O)O[C@@H]3COP(O)(=S)O[C@H]3[C@@H](O)[C@H](n4cnc5c(=O)[nH]c(N)nc54)O[C@@H]3COP(O)(=S)O[C@H]3C[C@H](n4cc(C)c(=O)[nH]c4=O)O[C@@H]3COP(O)(=S)O[C@H]3C[C@H](n4cc(C)c(=O)[nH]c4=O)O[C@@H]3COP(O)(=S)O[C@H]3C[C@H](n4cc(C)c(=O)[nH]c4=O)O[C@@H]3COP(O)(=S)O[C@H]3C[C@H](n4cc(C)c(=O)[nH]c4=O)O[C@@H]3COP(O)(=S)O[C@H]3[C@@H](O)[C@H](n4cnc5c(=O)[nH]c(N)nc54)O[C@@H]3COP(O)(=S)O[C@H]3[C@@H](O)[C@H](n4ccc(N)nc4=O)O[C@@H]3COP(O)(=S)O[C@H]3C[C@H](n4cc(C)c(=O)[nH]c4=O)O[C@@H]3COP(O)(=S)O[C@H]3[C@@H](O)[C@H](n4cnc5c(=O)[nH]c(N)nc54)O[C@@H]3COP(O)(=S)O[C@H]3C[C@H](n4cc(C)c(=O)[nH]c4=O)O[C@@H]3COP(O)(=S)O[C@H]3C[C@H](n4cc(C)c(=O)[nH]c4=O)O[C@@H]3COP(O)(=S)O[C@H]3C[C@H](n4cc(C)c(=O)[nH]c4=O)O[C@@H]3COP(O)(=S)O[C@H]3C[C@H](n4cc(C)c(=O)[nH]c4=O)O[C@@H]3COP(O)(=S)O[C@H]3[C@@H](O)[C@H](n4cnc5c(=O)[nH]c(N)nc54)O[C@@H]3COP(O)(=S)O[C@H]3[C@@H](O)[C@H](n4ccc(N)nc4=O)O[C@@H]3COP(O)(=S)O[C@H]3C[C@H](n4cc(C)c(=O)[nH]c4=O)O[C@@H]3COP(O)(=S)O[C@H]3[C@@H](O)[C@H](n4cnc5c(=O)[nH]c(N)nc54)O[C@@H]3COP(O)(=S)O[C@H]3[C@@H](O)[C@H](n4ccc(N)nc4=O)O[C@@H]3COP(O)(=S)O[C@H]3C[C@H](n4cc(C)c(=O)[nH]c4=O)O[C@@H]3CO)O2)c(=O)[nH]c1=O (stereo partly drawn), the pIC50 (Human betaherpesvirus 5 [1]) was 7.42, the CC50 at 144 h [2] was over 10000 nM and the inhibition (Human betaherpesvirus 5 [3]) was “inactive”. For the same compound, the inhibition (Human betaherpesvirus 5 [4]) was “Active”, the inhibition (Human betaherpesvirus 5 [5]) was “Active” and the pIC50 (Human betaherpesvirus 5 [6]) was 7.60. For the same compound, the inhibition (Human betaherpesvirus 5 [7]) was “inactive”, the inhibition (unidentified adenovirus) was “inactive” and the inhibition (Human betaherpesvirus 5 [8]) was “Active”. The inhibition (Human betaherpesvirus 5 [9]) was “inactive”, the pIC50 [10] was 7.30 and the inhibition (Human betaherpesvirus 5 [11]) was “Active”. For the same compound, the inhibition (Human betaherpesvirus 5 [12]) was “inactive”, the inhibition (Human betaherpesvirus 5 [13]) was “Active” and the inhibition (Human betaherpesvirus 5 [14]) was “Active”. The inhibition (Human betaherpesvirus 5 [15]) was “Active”, the inhibition (Human betaherpesvirus 5 [16]) was “inactive” and the inhibition (Human betaherpesvirus 5 [17]) was “Active”. The inhibition (Human betaherpesvirus 5 [18]) was “Active”, the inhibition (Human betaherpesvirus 5 [19]) was “Active” and the inhibition (Human alphaherpesvirus 1 [20]) was “inactive”. The pIC50 (Human betaherpesvirus 5 [21]) was 7.36, the inhibition (Human alphaherpesvirus 1 [22]) was “inactive” and the pIC50 (Human betaherpesvirus 5 [23]) was 7.70. The IC90 (Human betaherpesvirus 5 [23]) was 65 nM, the Activity [24] was “Non-toxic” and the inhibition (Human betaherpesvirus 5 [25]) was “Active”. For the same compound, the inhibition [26] was “inactive”.
